Experimental data from ChEMBL document CHEMBL1165943, “Design and synthesis of new anticancer pyrimidines with multiple-kinase inhibitory effect” (Bioorg Med Chem, 2010).

Experiments:
Type in all cases: functional
[1] = test system: K562; experiment: Cytotoxicity against human K562 cells assessed as cell growth at 10 uM; settings: Homo sapiens, K562; read-out: Activity
Summary of the method: (§1)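 Single-dose screen at 10 μM across the 60-cell-line panel. Cells grown in RPMI 1640 with 5% FBS and 2 mM L-glutamine, seeded at 5,000–40,000 cells/well according to doubling time, and treated 24 h later. Exposure lasted 48 h at 37 °C, 5% CO₂. Adherent cells were fixed with cold TCA, suspension cells were fixed settled, and both were stained with SRB and read at 515 nm. Growth % was recorded, with inhibition % = 100 − growth %.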

[2] = test system: MOLT-4; experiment: Cytotoxicity against human MOLT4 cells assessed as cell growth at 10 uM; settings: Homo sapiens, MOLT-4; read-out: Activity; summary of the method: as §1
[3] = test system: SR; experiment: Cytotoxicity against human SR cells assessed as cell growth at 10 uM; settings: Homo sapiens, SR; read-out: Activity; summary of the method: as §1
[4] = test system: EKVX; experiment: Cytotoxicity against human EKVX cells assessed as cell growth at 10 uM; settings: Homo sapiens, EKVX; read-out: Activity
Summary of the method: (§2)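 Single-concentration screen at 10 μM across the 60-cell-line panel (nine tissue types); growth percentage recorded per cell line, with inhibition taken as 100 minus growth percentage.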

[5] = test system: HOP-62; experiment: Cytotoxicity against human HOP62 cells assessed as cell growth at 10 uM; settings: Homo sapiens, HOP-62; read-out: Activity; summary of the method: as §2
[6] = test system: NCI-H226; experiment: Cytotoxicity against human NCI-H226 cells assessed as cell growth at 10 uM; settings: Homo sapiens, NCI-H226; read-out: Activity; summary of the method: as §1
[7] = test system: NCI-H23; experiment: Cytotoxicity against human NCI-H23 cells assessed as cell growth at 10 uM; settings: Homo sapiens, NCI-H23; read-out: Activity; summary of the method: as §1
[8] = test system: NCI-H522; experiment: Cytotoxicity against human NCI-H522 cells assessed as cell growth at 10 uM; settings: Homo sapiens, NCI-H522; read-out: Activity; summary of the method: as §1
[9] = test system: COLO 205; experiment: Cytotoxicity against human COLO205 cells assessed as cell growth at 10 uM; settings: Homo sapiens, COLO 205; read-out: Activity; summary of the method: as §2
[10] = test system: HCC 2998; experiment: Cytotoxicity against human HCC2998 cells assessed as cell growth at 10 uM; settings: Homo sapiens, HCC 2998; read-out: Activity; summary of the method: as §2
[11] = test system: HCT-116; experiment: Cytotoxicity against human HCT116 cells assessed as cell growth at 10 uM; settings: Homo sapiens, HCT-116; read-out: Activity; summary of the method: as §2
[12] = test system: HCT-15; experiment: Cytotoxicity against human HCT15 cells assessed as cell growth at 10 uM; settings: Homo sapiens, HCT-15; read-out: Activity; summary of the method: as §2
[13] = test system: HT-29; experiment: Cytotoxicity against human HT-29 cells assessed as cell growth at 10 uM; settings: Homo sapiens, HT-29; read-out: Activity; summary of the method: as §2
[14] = test system: SW-620; experiment: Cytotoxicity against human SW620 cells assessed as cell growth at 10 uM; settings: Homo sapiens, SW-620; read-out: Activity; summary of the method: as §1
[15] = test system: SF-268; experiment: Cytotoxicity against human SF268 cells assessed as cell growth at 10 uM; settings: Homo sapiens, SF-268; read-out: Activity; summary of the method: as §1
[16] = test system: SF-295; experiment: Cytotoxicity against human SF295 cells assessed as cell growth at 10 uM; settings: Homo sapiens, SF-295; read-out: Activity; summary of the method: as §1
[17] = test system: SF-539; experiment: Cytotoxicity against human SF539 cells assessed as cell growth at 10 uM; settings: Homo sapiens, SF-539; read-out: Activity; summary of the method: as §1
[18] = test system: SNB-75; experiment: Cytotoxicity against human SNB75 cells assessed as cell growth at 10 uM; settings: Homo sapiens, SNB-75; read-out: Activity; summary of the method: as §1
[19] = test system: U-251; experiment: Cytotoxicity against human U251 cells assessed as cell growth at 10 uM; settings: Homo sapiens, U-251; read-out: Activity; summary of the method: as §1
[20] = test system: LOX IMVI; experiment: Cytotoxicity against human LOXIMVI cells assessed as cell growth at 10 uM; settings: Homo sapiens, LOX IMVI; read-out: Activity; summary of the method: as §1
[21] = test system: Malme-3M; experiment: Cytotoxicity against human MALME-3M cells assessed as cell growth at 10 uM; settings: Homo sapiens, Malme-3M; read-out: Activity; summary of the method: as §1
[22] = test system: SK-MEL-28; experiment: Cytotoxicity against human SK-MEL-28 cells assessed as cell growth at 10 uM; settings: Homo sapiens, SK-MEL-28; read-out: Activity; summary of the method: as §1
[23] = test system: UACC-257; experiment: Cytotoxicity against human UACC257 cells assessed as cell growth at 10 uM; settings: Homo sapiens, UACC-257; read-out: Activity; summary of the method: as §1
[24] = test system: OVCAR-3; experiment: Cytotoxicity against human OVCAR-3 cells assessed as cell growth at 10 uM; settings: Homo sapiens, OVCAR-3; read-out: Activity; summary of the method: as §1
[25] = test system: OVCAR-4; experiment: Cytotoxicity against human OVCAR4 cells assessed as cell growth at 10 uM; settings: Homo sapiens, OVCAR-4; read-out: Activity; summary of the method: as §1
[26] = test system: OVCAR-8; experiment: Cytotoxicity against human OVCAR8 cells assessed as cell growth at 10 uM; settings: Homo sapiens, OVCAR-8; read-out: Activity; summary of the method: as §1
[27] = test system: NCI/ADR-RES; experiment: Cytotoxicity against human NCI/ADR-RES cells assessed as cell growth at 10 uM; settings: Homo sapiens, NCI/ADR-RES; read-out: Activity; summary of the method: as §1
[28] = test system: SK-OV-3; experiment: Cytotoxicity against human SKOV3 cells assessed as cell growth at 10 uM; settings: Homo sapiens, SK-OV-3; read-out: Activity; summary of the method: as §1
[29] = test system: ACHN; experiment: Cytotoxicity against human ACHN cells assessed as cell growth at 10 uM; settings: Homo sapiens, ACHN; read-out: Activity; summary of the method: as §2
[30] = test system: CAKI-1; experiment: Cytotoxicity against human Caki1 cells assessed as cell growth at 10 uM; settings: Homo sapiens, CAKI-1; read-out: Activity; summary of the method: as §2
[31] = test system: TK-10; experiment: Cytotoxicity against human TK10 cells assessed as cell growth at 10 uM; settings: Homo sapiens, TK-10; read-out: Activity; summary of the method: as §1
[32] = test system: UO-31; experiment: Cytotoxicity against human UO31 cells assessed as cell growth at 10 uM; settings: Homo sapiens, UO-31; read-out: Activity; summary of the method: as §1
[33] = test system: PC-3; experiment: Cytotoxicity against human PC3 cells assessed as cell growth at 10 uM; settings: Homo sapiens, PC-3; read-out: Activity; summary of the method: as §1
[34] = test system: DU-145; experiment: Cytotoxicity against human DU145 cells assessed as cell growth at 10 uM; settings: Homo sapiens, DU-145; read-out: Activity; summary of the method: as §2
[35] = test system: MCF7; experiment: Cytotoxicity against human MCF7 cells assessed as cell growth at 10 uM; settings: Homo sapiens, MCF7; read-out: Activity; summary of the method: as §1
[36] = test system: MDA-MB-231; experiment: Cytotoxicity against human MDA-MB-231 cells assessed as cell growth at 10 uM; settings: Homo sapiens, MDA-MB-231; read-out: Activity; summary of the method: as §1
[37] = test system: BT-549; experiment: Cytotoxicity against human BT549 cells assessed as cell growth at 10 uM; settings: Homo sapiens, BT-549; read-out: Activity; summary of the method: as §2
[38] = test system: MDA-MB-468; experiment: Cytotoxicity against human MDA-MB-468 cells assessed as cell growth at 10 uM; settings: Homo sapiens, MDA-MB-468; read-out: Activity; summary of the method: as §1
[39] = Growth inhibition of human NCI60 cells at 10 uM after 48 hrs by sulforhodamine B assay relative to control; settings: Homo sapiens, NCI60, 48 h; read-out: GI
Summary of the method: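 Single 10 µM dose across the 60-line panel for 48 h, with the same culture, TCA fixation and SRB 515 nm read-out. Inhibition % = 100 − growth %, given as the mean over the 60 cell lines.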

Structure (SMILES) | growth at 10 µM [1] | growth at 10 µM [2] | growth at 10 µM [3] | growth at 10 µM [4] | growth at 10 µM [5] | growth at 10 µM [6] | growth at 10 µM [7] | growth at 10 µM [8] | growth at 10 µM [9] | growth at 10 µM [10] | growth at 10 µM [11] | growth at 10 µM [12] | growth at 10 µM [13] | growth at 10 µM [14] | growth at 10 µM [15] | growth at 10 µM [16] | growth at 10 µM [17] | growth at 10 µM [18] | growth at 10 µM [19] | growth at 10 µM [20] | also measured
Cc1ccc(Nc2nc(C)cc(-c3cccnc3)n2)c(C)c1 | 85.8% | 91.4% | 94.4% | 96.1% | 111% | 94.8% | 90.9% | 90.6% | 122% | 101% | 95.2% | 99.7% | 96.8% | 97.5% | 96.4% | 98.3% | 89.7% | 85.3% | 92.2% | 102% | growth at 10 µM [21]: 107%; growth at 10 µM [22]: 108%; growth at 10 µM [23]: 100%; growth at 10 µM [24]: 105%; growth at 10 µM [25]: 102%; growth at 10 µM [26]: 94.2%; growth at 10 µM [27]: 85%; growth at 10 µM [28]: 104%; growth at 10 µM [29]: 108%; growth at 10 µM [30]: 88.8%; growth at 10 µM [31]: 118%; growth at 10 µM [32]: 86.9%; growth at 10 µM [33]: 91.7%; growth at 10 µM [34]: 99.5%; growth at 10 µM [35]: 90%; growth at 10 µM [36]: 87.6%; growth at 10 µM [37]: 95.9%; growth at 10 µM [38]: 72.8%; inhibition of growth at 10 µM [39]: 3.91%
FC(F)(F)c1cc(Nc2nccc(-c3ccc(-c4ccccc4)nc3)n2)cc(C(F)(F)F)c1 | 91.5% | 93.4% | 97.8% | 101% | 110% | 115% | 98.5% | 83.3% | 95.6% | 124% | 81.6% | 99.9% | 86% | 110% | 105% | 114% | 95.8% | 86.8% | 99.1% | 98.8% | growth at 10 µM [21]: 123%; growth at 10 µM [22]: 109%; growth at 10 µM [23]: 113%; growth at 10 µM [24]: 114%; growth at 10 µM [25]: 95%; growth at 10 µM [26]: 94.1%; growth at 10 µM [27]: 101%; growth at 10 µM [28]: 94.6%; growth at 10 µM [29]: 96%; growth at 10 µM [30]: 91.6%; growth at 10 µM [31]: 99.5%; growth at 10 µM [32]: 87.2%; growth at 10 µM [33]: 90.3%; growth at 10 µM [34]: 109%; growth at 10 µM [35]: 83.2%; growth at 10 µM [36]: 87.3%; growth at 10 µM [37]: 106%; growth at 10 µM [38]: 110%; inhibition of growth at 10 µM [39]: 0.49%
